The term IC50 denotes the concentration that inhibits the measured activity by half.

In one data set the test system is PC-3. The data set can be described thus: Antiproliferative activity against human PC-3 cells assessed as inhibition of cell growth measured after 72 hrs by MTT assay. The data set is classed as functional, cell-based. The following applies: PC-3, 72 h. The gist of the method:
(§1)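 Cells in log phase were seeded at 3000–5000 per well and cultured 24 h at 37 °C, then exposed to a range of compound concentrations in fresh medium for 72 h. MTT was added and incubated 4 h at 37 °C, formazan was dissolved in DMSO, and absorbance was read at 490 nm. IC50 was taken from survival rate, as mean ± SD of three independent experiments. Stocks were 10 mM in DMSO.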
On the technique in general: Tetrazolium assays rely on reduction of a dye to a coloured formazan, in cell work by metabolically active cells.

The test system of the next data set is MGC-803. Nature of the data set: Antiproliferative activity against human MGC-803 cells assessed as inhibition of cell growth measured after 72 hrs by MTT assay. The following applies: MGC-803, 72 h. The data set is classed as functional, cell-based. An outline of the steps: as §1
For a further data set, the system named is MCF7. Nature of the data set: Antiproliferative activity against human MCF7 cells assessed as inhibition of cell growth measured after 72 hrs by MTT assay. The data set is classed as functional, cell-based. The following applies: MCF7, 72 h. The gist of the method:
as §1

The test system of another data set is NCI-H1975. The data set can be described thus: Antiproliferative activity against human NCI-H1975 cells assessed as inhibition of cell growth measured after 72 hrs by MTT assay. The conditions noted are these: NCI-H1975, 72 h. The data set is classed as functional, cell-based. The gist of the method:
as §1

The subject of a further data set is GES1. The data set can be described thus: Cytotoxicity against human GES1 cells assessed as reduction in cell viability measured after 72 hrs by MTT assay. The conditions noted are these: GES1, 72 h. The data set is classed as cell-based. An outline of the steps: as §1
A short description of data set [1]: Selectivity index, ratio of IC50 for cytotoxicity against human GES1 cells to IC50 for antiproliferative activity against human NCI-H1975 cells. The data set is classed as toxicity, cell-based. The following applies: GES1 cells versus NCI-H1975 cells, read-out: Ratio IC50. An outline of the steps:
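Ratio of GES-1 IC50 to H1975 IC50. Both came from the 72 h MTT assay, with IC50 as the mean ± SD of three separate experiments.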

Molecules are shown by their SMILES. Some results are limits rather than exact numbers.

As for `C=CC(=O)Nc1cccc(Nc2cc(C(F)(F)F)nc(SCc3ccc(C(F)(F)F)cc3)n2)c1`, the IC50 in the data set on PC-3 stood at 5.65 µM; in the data set on MGC-803, 9.8 µM; with MCF7, 7.08 µM; with NCI-H1975 it was 4.77 µM; in the data set on GES1, 31.5 µM. In addition, in data set [1], the selectivity ratio was 6.6.

In the case of `O=c1[nH]cc(F)c(=O)[nH]1` [FLUOROURACIL], the IC50 in the data set with PC-3 was 6.23 µM; with MGC-803 it was 9.05 µM; in the data set with MCF7, 8.77 µM; in the data set on NCI-H1975, 9.37 µM; with GES1, 19.3 µM. For the same compound, in data set [1], the selectivity ratio was 2.06.

Turning to `Nc1cccc(Nc2cc(C(F)(F)F)nc(SCc3ccc(C(F)(F)F)cc3)n2)c1`, the IC50 was 23.2 µM in the data set with PC-3, 8.97 µM in the data set with MGC-803, 13.5 µM in the data set on MCF7 and 23.6 µM in the data set on NCI-H1975.

For `C=CC(=O)Nc1cccc(Nc2cc(C(F)(F)F)nc(SCc3cccc(OC)c3)n2)c1`, the IC50 was found to be 11.5 µM in the data set on PC-3, 32.4 µM in the data set on MGC-803, 8.91 µM with MCF7 and 9.45 µM in the data set with NCI-H1975.

In the case of `FC(F)(F)c1ccc(CSc2nc(Sc3ncc(-c4ccncc4)s3)cc(C(F)(F)F)n2)cc1`, the IC50 was determined as 7.35 µM in the data set with PC-3, 5.77 µM with MGC-803, 10.1 µM in the data set on MCF7 and 16.7 µM in the data set with NCI-H1975.

On to `Cc1nnc(Sc2cc(C(F)(F)F)nc(SCc3ccc(C(F)(F)F)cc3)n2)s1`, for which the IC50 is more than 50 µM with PC-3, 11.4 µM in the data set with MGC-803, more than 50 µM in the data set on MCF7 and 3.06 µM in the data set with NCI-H1975.

Take `Fc1ccc(Nc2cc(C(F)(F)F)nc(SCc3ccc(C(F)(F)F)cc3)n2)cc1`: the IC50 with PC-3 is 14.1 µM; with MGC-803, 19.2 µM; in the data set on MCF7 it was more than 50 µM; in the data set on NCI-H1975, 17.4 µM.

For the compound `C=CC(=O)Nc1cccc(Nc2cc(C(F)(F)F)nc(SCc3ccccc3OC)n2)c1`, the IC50 in the data set on PC-3 came out at 9.96 µM; with MGC-803, 32.7 µM; in the data set with MCF7, 22 µM; with NCI-H1975 it was 6.5 µM.

As for `C=CC(=O)Nc1cccc(Nc2cc(C(F)(F)F)nc(SCc3ccccc3F)n2)c1`, the IC50 with PC-3 is 8.67 µM; with MGC-803, 13.4 µM; in the data set on MCF7 it was 31.1 µM; in the data set on NCI-H1975, 15.4 µM.

On to `FC(F)(F)c1ccc(CSc2nc(N3CCN(c4ccccn4)CC3)cc(C(F)(F)F)n2)cc1`, for which the 50% inhibitory concentration (IC50) was more than 50 µM with PC-3, 23.5 µM in the data set on MGC-803, more than 50 µM in the data set with MCF7 and 17.4 µM with NCI-H1975.

Values taken from ChEMBL document CHEMBL5030525, “Design, synthesis and antitumor activity evaluation of trifluoromethyl-substituted pyrimidine derivatives” (Bioorg Med Chem Lett, 2021).
